Columns and labels:
[1] = test system: Gli1-mediated transcription (human full-length Gli1); assay: Gli-Luc reporter assay in C3H10T1/2 cells transfected with Gli1; format: cell-based; details: for inhibition of Gli1-mediated transcription (Gli-Luc), relative potency in words: Gli1-transfected C3H10T1/2 cells, 10 µM or 20 µM, 24 h
[2] = test system: Histone deacetylase (HDAC); assay: HDAC inhibition; format: biochemical; details: up to 40 µM; data not shown
[3] = test system: Gli1-target genes in Rh30 cells; assay: Real-time RT-PCR of Gli1-target genes in Rh30 cells; format: cell-based; details: 24 h after addition
[4] = test system: Hh signal-mediated alkaline phosphatase; assay: Hh signal-mediated alkaline phosphatase induction in C3H10T1/2 cells; format: cell-based, mouse; details: osteoblastic differentiation marker
[5] = Microsomal stability assay; format: in vitro ADME; details: CD-1 female mouse liver microsomes, 37°C
[6] = test system: endogenous Gli in Rh30 cells; assay: Gli-mediated transcription reporter assay in Rh30 cells; format: cell-based
Procedure, shortened: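 Rh30 cells seeded at 3×10^5 per dish in RPMI-1640 with 10% FBS (37 °C, 5% CO2); after 24 h (~70% confluence) transfected with GliLuc-BS (500 ng/mL) and pRL-CMV (2.5 ng/mL) using Fugene6. Replated into 96-well plates 6 h post-transfection; 18 h later exposed to test compound or DMSO for 24 h. Lysed cells read by dual luciferase as firefly/Renilla ratio.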

medulloblastoma [7] = details: mouse model in which Ptch1 is inactivated; cited from earlier work
medulloblastoma [8] = details: mouse model in which SuFu is inactivated; cited from earlier work
bone development = details: young mice; cited from earlier work

## CC(C(=O)NCc1ccc2[nH]ccc2c1)c1cccc(C(=O)c2ccccc2)c1 (stereo not shown) [compound 21, N-((1H-Indol-5-yl)methyl)-2-(3-benzoylphenyl)propanamide]
[1]
  inhibition of Gli1-mediated transcription (Gli-Luc), relative potency in words: higher activity than 20

## CCCC(C)(C(=O)Nc1ccc2cc[nH]c2c1)c1cccc(C(=O)c2ccccc2)c1 (stereo not shown) [compound 40, 2-(3-Benzoylphenyl)-N-(1H-indol-6-yl)-2-methylpentanamide]
[1]
  inhibition of Gli1-mediated transcription (Gli-Luc), relative potency in words: did not increase potency

## CCCn1ccc2ccc(NC(=O)C(C)c3cccc(C(=O)c4ccccc4)c3)cc21 (stereo not shown) [compound 41, 2-(3-Benzoylphenyl)-N-(1-propyl-1H-indol-6-yl)propanamide]
[1]
  inhibition of Gli1-mediated transcription (Gli-Luc), relative potency in words: did not increase potency

## CC(C(=O)NCCc1ccc2[nH]ccc2c1)c1cccc(C(=O)c2ccccc2)c1 (stereo not shown) [compound 20, N-(2-(1H-Indol-5-yl)ethyl)-2-(3-benzoylphenyl)propanamide]
[1]
  inhibition of Gli1-mediated transcription (Gli-Luc), relative potency in words: much weaker activity than 5

## CC(CNC(=O)c1cccc2[nH]ccc12)c1cccc(C(=O)c2ccccc2)c1 (stereo not shown) [compound 30, N-(2-(3-Benzoylphenyl)propyl)-1H-indole-4-carboxamide]
[1]
  inhibition of Gli1-mediated transcription (Gli-Luc), relative potency in words: decreased the potency

## CCCN(C(=O)C(C)c1cccc(C(=O)c2ccccc2)c1)c1ccc2cc[nH]c2c1 (stereo not shown) [compound 33, 2-(3-Benzoylphenyl)-N-(1H-indol-6-yl)-N-propylpropanamide]
[2]
  HDAC inhibition: do not inhibit
[3]
  expression of Gli1-target genes in Rh30 cells (RT-PCR): inhibits expression of Gli1-target genes
[4]
  inhibitory effect in inducing Hh signal-mediated alkaline phosphatase: much smaller than that of HhAntag
[5]
  stability in mouse liver microsomes, in words: much more stable than 5 and 6
[6]; 10 µM or 20 µM, 24 h
  Gli-Luc inhibition in Rh30 cells, in words: inhibition with similar or slightly weaker potency

## CC(CNC(=O)c1cc2ccccc2[nH]1)c1cccc(C(=O)c2ccccc2)c1 (stereo not shown) [compound 28, N-(2-(3-Benzoylphenyl)propyl)-1H-indole-2-carboxamide]
[1]
  inhibition of Gli1-mediated transcription (Gli-Luc), relative potency in words: equipotent inhibitors

## CCCN(Cc1ccc2[nH]ccc2c1)C(=O)C(C)c1cccc(C(=O)c2ccccc2)c1 (stereo not shown) [compound 44, N-((1H-Indol-5-yl)methyl)-2-(3-benzoylphenyl)-N-propylpropanamide]
[1]
  inhibition of Gli1-mediated transcription (Gli-Luc), relative potency in words: weaker potency than 42

## CCCN(C(=O)C(C)c1cccc(C(=O)c2ccccc2)c1)c1ccc2[nH]ccc2c1 (stereo not shown) [compound 42, 2-(3-Benzoylphenyl)-N-(1H-indol-5-yl)-N-propylpropanamide]
[2]
  HDAC inhibition: do not inhibit
[4]
  inhibitory effect in inducing Hh signal-mediated alkaline phosphatase: much smaller than that of HhAntag
[6]; 10 µM or 20 µM, 24 h
  Gli-Luc inhibition in Rh30 cells, in words: inhibition with similar or slightly weaker potency

## CC(CNC(=O)Cc1ccc2[nH]ccc2c1)c1cccc(C(=O)c2ccccc2)c1 (stereo not shown) [compound 25, N-(2-(3-Benzoylphenyl)propyl)-2-(1H-indol-5-yl)acetamide]
[1]
  inhibition of Gli1-mediated transcription (Gli-Luc), relative potency in words: only weak activity

## CC(C(=O)NCCc1ccc(O)cc1)c1cccc(C(=O)c2ccccc2)c1 (stereo not shown) [compound 5]
[2]
  HDAC inhibition: do not inhibit
[5]
  time to complete consumption in mouse liver microsomes: less than 1 h

## CC(C(=O)Nc1ccc2[nH]ccc2c1)c1cccc(C(=O)c2ccccc2)c1 (stereo not shown) [compound 22, 2-(3-Benzoylphenyl)-N-(1H-indol-5-yl)propanamide]
[1]
  inhibition of Gli1-mediated transcription (Gli-Luc), relative potency in words: higher activity than 20

## COc1cc(OC)cc(C(=O)Nc2ccc(Cl)c(-c3nc4ccc(N(C)C)cc4[nH]3)c2)c1 [HhAntag]
Medulloblastoma [7]
  effect on medulloblastoma: eliminate medulloblastoma
Medulloblastoma [8]
  efficacy: not to be effective
Bone development
  effect on bone development: permanent defects in bone development
[6]; concentration as high as 40 µM
  Gli-Luc inhibition in Rh30 cells, in words: almost no Gli-Luc inhibition

## CC(C(=O)N(C)c1ccc2cc[nH]c2c1)c1cccc(C(=O)c2ccccc2)c1 (stereo not shown) [compound 32, 2-(3-Benzoylphenyl)-N-(1H-indol-6-yl)-N-methylpropanamide]
[1]
  inhibition of Gli1-mediated transcription (Gli-Luc), relative potency in words: Little improvement

## CC(CNC(=O)c1cccc2cc[nH]c12)c1cccc(C(=O)c2ccccc2)c1 (stereo not shown) [compound 31, N-(2-(3-Benzoylphenyl)propyl)-1H-indole-7-carboxamide]
[1]
  inhibition of Gli1-mediated transcription (Gli-Luc), relative potency in words: decreased the potency

## CN(C)c1ccccc1CN1CCCN(Cc2ccccc2N(C)C)C1c1ccncc1 [GANT61, reference compound]
[1]; Homo sapiens, C3H 10T1/2, 24 h, read-out: IC50, Gli-Luc signal in Gli1-transfected C3H10T1/2 cells
  IC50: ~20 µM

## CC(C(=O)Nc1ccc2cc[nH]c2c1)c1cccc(C(=O)c2ccccc2)c1 (stereo not shown) [compound 23, 2-(3-Benzoylphenyl)-N-(1H-indol-6-yl)propanamide]
[1]
  inhibition of Gli1-mediated transcription (Gli-Luc), relative potency in words: best among the tested analogs
[4]
  inhibitory effect in inducing Hh signal-mediated alkaline phosphatase: much smaller than that of HhAntag
[5]
  stability in mouse liver microsomes, in words: much more stable than 5 and 6
[6]; 10 µM or 20 µM, 24 h
  Gli-Luc inhibition in Rh30 cells, in words: inhibition with similar or slightly weaker potency

## CCCN(CCc1ccc(O)cc1)C(=O)C(C)c1cccc(C(=O)c2ccccc2)c1 (stereo not shown) [compound 6]
[2]
  HDAC inhibition: do not inhibit
[5]
  time to complete consumption in mouse liver microsomes: less than 1 h

## CC(CNC(=O)c1c[nH]c2ccccc12)c1cccc(C(=O)c2ccccc2)c1 (stereo not shown) [compound 29, N-(2-(3-Benzoylphenyl)propyl)-1H-indole-3-carboxamide]
[1]
  inhibition of Gli1-mediated transcription (Gli-Luc), relative potency in words: equipotent inhibitors

## CCCN(C(=O)C(C)c1cccc(C(=O)c2ccccc2)c1)c1cccc2[nH]ccc12 (stereo not shown) [compound 43, 2-(3-Benzoylphenyl)-N-(1H-indol-4-yl)-N-propylpropanamide]
[1]
  inhibition of Gli1-mediated transcription (Gli-Luc), relative potency in words: equipotent to 33

From paper PMC2952073 (Bioorganic & medicinal chemistry, 2010)
